PubChem BioAssay AID624466 (The Scripps Research Institute Molecular Screening Center, 2012)
Screen size: about 360,000 compounds; about 5,400 (1.5%) were called active.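 The calls were made as follows: active = inhibition above a per-plate cutoff, the mean inhibition of test compounds on that plate plus 3 SD (cut at about 49% in these data); inactive = the rest.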 The full list was thinned out, with actives kept by preference. Where a SMILES comes first, the peptide text is derived from it. The star is where a group is joined. Bz = O=C(c1ccccc1)*

Biological target: Trace amine-associated receptor 1 (Homo sapiens) (UniProt Q96RJ0)
Test: human TAAR1 antagonists, primary screen, Fluo-8 calcium fluorescence, CHO RD-HGA16 cells (AID 624466);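 also: 0% = DMSO plus EC80 beta-PEA response and 100% = DMSO alone without agonist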
Details: CHO RD-HGA16 TAAR1, Fluo-8 calcium fluorescence, antagonist; at 3 µM; hits give high values
How it was run: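 Test system – hTAAR1-expressing CHO RD-HGA16 cells, Gα16-coupled · Also added – β-PEA at EC80 concentration, post-compound challenge · Compound – 3 µM, single point · Incubation – dye loading 75 min at 37 °C, then 30 min room temperature · Measured by – Fluo-8 intracellular calcium dye fluorescence, real-time kinetic reads · Benchmarks – vehicle and agonist controls · Replicates – singlicate, one well per test compound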

Chain of Trace amine-associated receptor 1 (Homo sapiens) (Q96RJ0 whole entry, looked up): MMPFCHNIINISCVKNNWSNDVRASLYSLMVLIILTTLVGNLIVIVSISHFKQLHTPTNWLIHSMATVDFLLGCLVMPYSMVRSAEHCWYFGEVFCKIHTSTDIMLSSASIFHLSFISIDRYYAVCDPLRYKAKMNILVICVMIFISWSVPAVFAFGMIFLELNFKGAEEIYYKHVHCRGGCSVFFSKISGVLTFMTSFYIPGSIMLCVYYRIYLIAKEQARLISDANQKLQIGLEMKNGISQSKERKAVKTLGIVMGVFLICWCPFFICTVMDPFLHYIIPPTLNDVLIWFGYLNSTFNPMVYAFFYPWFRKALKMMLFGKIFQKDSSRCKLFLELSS

inhibition, inactive:
O=C(C1=C[C@H](c2coc3ccccc3c2=O)C[C@H](OCc2ccc(CO)cc2)O1)N1CCOCC1 17.7%
Cc1cc(C)cc(N(CC(=O)NCC2CCCO2)S(=O)(=O)c2c(C)noc2C)c1 (stereo not drawn) -14.5%
COc1ccc(C(=O)CCC(=O)Nc2cccnc2)c(OC)c1 -6.73%
CC(C)CCNc1nc(N2CCCC2)c2c(c1C#N)CCN(C)C2 -24.7%
Cc1ccc(N/C(N)=N/c2nc(C(F)(F)F)cc(C(F)(F)F)n2)cc1 1.49%
O=C(Nc1ccccc1)C1CC(=O)n2c(nc3ccccc32)N1 (stereo not drawn) -8.36%
O=C(NCCCc1ccccc1)C(=O)c1c[nH]c2ccccc12 -6.38%
CCOC(=O)[C@]12CCC=C1N(Cc1ccccc1)C(=O)[C@H](CC(=O)N1CCCC1)C2 -13.9%
COc1cccc(-c2nc3nc(C)cc(C)n3c2NC2CCCCC2)c1 -7.98%
Cc1nc2ccccc2n1C(=O)N1CCOCC1 12.8%
COc1ccc(-n2c(-c3ccc(Cl)cc3)n[nH]c2=S)c(OC)c1 -24.1%
OC(COc1ccccc1)CN1CCN(c2cccc(Cl)c2)CC1 (stereo not drawn) -33.9%
Cc1ccc(-c2ccc(/C=N/NC(=O)CN3CCOCC3)o2)cc1[N+](=O)[O-] 3.41%
COC(=O)c1cc(S(=O)(=O)Nc2ccc(C)c(F)c2)c[nH]1 3.38%
COC(=O)[C@]12C[C@H](CC(=O)NCc3ccc(OC)c(OC)c3)C(=O)N(Cc3ccccc3)C1=C[C@H](C(C)C)O[C@@H]2C1CC1 -4.52%
Cc1ccc(C(=O)NCC(=O)OCc2nnc(-c3ccccc3)o2)cc1 -15.8%
CC(C)CNc1cccc2c1S(=O)(=O)N[C@H](C)CO2 9.62%
Cc1ccc(NC(=O)COC(=O)C2CC2)cc1S(=O)(=O)N1CCOCC1 -10.1%
CCCCOCCCNC(=O)C[C@@H]1C[C@@]2(C(=O)OCC)CCCC=C2N(CCC2=CCCCC2)C1=O -7.17%
CCCCC[C@H](C)N1C[C@@H](COCc2ccccc2)Oc2cc(N3CC[C@@H](N(C)C)C3)ccc2S1(=O)=O -6.02%
S=C(NCc1ccco1)Nc1ccc2c(c1)OCCO2 -13.5%
CN(CCO)C(=O)c1nc[nH]c1C(=O)N(C)Cc1ccccc1 -10.4%
C[C@H]1CN([C@@H](C)CO)C(=O)CCCn2nncc2CO[C@@H]1CN(C)C(=O)Nc1ccc(N2CCN(C)CC2)cc1 5.42%
COc1ccc(CCn2c(NN=C3CCCC3)nc3c2c(=O)[nH]c(=O)n3C)cc1 -23.8%
O=C(Nc1ccc(F)cc1)C(CCc1ccccc1)N1CCN(CC(=O)N2CCCC2)CC1 (stereo not drawn) 4.42%
CCOc1ccc(N(CC(=O)OC)S(=O)(=O)c2c(C)noc2C)cc1 1.95%
CSc1ccccc1C(=O)OCC(=O)N1CCN(C(C)=O)CC1 -1.96%
O=C(COC(=O)c1ncc(Cl)c(Cl)c1Cl)NC1CCS(=O)(=O)C1 (stereo not drawn) -31.4%
O=C(NCc1ccccc1)[C@@H]1CCCN1C(=O)[C@@H](NS(=O)(=O)c1ccc(F)cc1F)C1CCCCC1 7.07%
CCc1ccc(NC(=O)Nc2ccncc2)cc1 6.77%
CC(=O)N1Cc2cc(C(=O)NCc3cccc(F)c3)nc(-c3cccc(C4=CCCC4)c3)c2[C@H]1CCO -5.18%
COC(=O)[C@]12C[C@H](CC(=O)NCc3cccc(C(F)(F)F)c3)C(=O)N(Cc3ccc4c(c3)OCO4)C1=C[C@H](COCc1ccccc1)O[C@@H]2C -19.1%
CCOc1cc(C(=O)N2CCc3cc(OC)c(OC)cc3C2)ccc1OC(F)F -21.9%
N#C/C(=C\c1ccc(N2CCOCC2)o1)C(=O)N1CCOCC1 -12.1%
CC(c1ccccc1)n1c(NCCCn2ccnc2)nc2c1c(=O)[nH]c(=O)n2C (stereo not drawn) 10.8%
Cn1c(C(=O)NCCN2CCc3ccccc3C2)cc2c(=O)[nH]c3ccccc3c21 4.74%
CCC(=O)Nc1c(S(=O)(=O)c2ccccc2)c2nc3ccccc3nc2n1Cc1ccccc1 -31.1%
COc1cc(NS(=O)(=O)c2ccc(N/C=C(\C=O)c3nc4cc(Cl)ccc4o3)cc2)nc(OC)n1 16.2%
CC(C)(C)c1ccc(CN2C(=O)c3ccccc3S2(=O)=O)cc1 8.91%
O=C(NC(Cc1ccccc1)C(=O)N1CCCC1C(=O)O)c1ccccc1 (stereo not drawn) (Bz-Phe-Pro-OH; configuration not given here) -24.6%
N#Cc1cccc(C(=O)NCC2CCN(C(=O)C(=O)c3cc4ccccc4o3)CC2)c1 -5.41%
O=C(c1ccc(C(F)(F)F)cc1)N1CCC(=O)N([C@H](COCc2ccccc2)Cc2ccccc2)CC1 14.8%
NS(=O)(=O)c1ccc(CNC(=O)c2cccc(S(=O)(=O)N3CCc4ccccc43)c2)cc1 -6.37%
O=C(Nc1c(Cl)c(C2CC2)nn1-c1ccccc1)C(Cl)(Cl)Cl -12.3%
CC[C@@H]1CCCCc2ccccc2[C@@H](C(=O)C[C@H](O)CC(C)=O)OC1=O 13.4%
Cc1ccc2nc(CN(C)C(=O)[C@@H](Cc3ccccc3)NC(=O)[C@H]3O[C@@H](n4ccc(=O)[nH]c4=O)[C@H](O)[C@@H]3O)[nH]c2c1 -7.68%
Cc1c(Cl)cnc(NC(=O)COC(=O)c2ccc(S(=O)(=O)NCc3ccco3)cc2)c1Cl -10.1%
CCC(C(=O)OCC(=O)Nc1ccccc1-c1ccccc1)c1ccccc1 (stereo not drawn) 36.7%
Cc1nc2nc(SCC(=O)c3ccccc3)[nH]c2cc1Br -5.84%
Cc1cc(C)n2c(Nc3c(C)cccc3C)c(CCc3ccccc3)nc2n1 5.85%
CC(C)(C)n1ncc2c(=O)n(Cc3ccc(Cl)cc3)cnc21 18.1%
COc1ccc(CCNCc2c(-c3ccccc3)n(C)c3ccccc23)cc1 25%
COc1ccc(NC(=O)CNc2cc(S(=O)(=O)N3CCOCC3)ccc2N2CCOCC2)c(OC)c1 14.2%
O=C(NN1C(=O)C2C3C=CC(C4CC34)C2C1=O)c1ccc(Cl)cc1 (stereo not drawn) 1.86%
CCN(CC(=O)Nc1ccc2c(c1)OCO2)S(=O)(=O)c1ccccc1 7.44%
COc1cc(OC)c(N2CC(C(=O)Nc3cc(Cl)ccc3N3CCOCC3)CC2=O)cc1Cl (stereo not drawn) 6.19%
CC(C)CN1C(=O)CN(S(C)(=O)=O)CC1(C)C(=O)NCc1ccccc1 (stereo not drawn) -16.9%
COc1ccc(CCNC(=O)COC(=O)Cc2ccccc2F)cc1 -11.5%
CO[C@@H]1CN(C)C(=O)c2cc(NC(=O)Nc3cc(F)ccc3F)ccc2OC[C@H](C)N(C(=O)c2ccccn2)C[C@@H]1C -23.9%
CCOC(=O)CNC(=O)N(C)[C@H]1C[C@H]2c3[nH]c4c(-c5ccc6c(c5)OCO6)cccc4c3CCN2C(=O)[C@H]1[C@H](C)O 12.4%
Cc1cccc(C)c1NC(=O)N1CC=C(n2c(=O)[nH]c3ccccc32)CC1 17.3%
Cn1nccc1/C=N\NC(=O)c1ccc(Cl)cc1 -23%
Cc1onc(-c2ccccc2Cl)c1C(=O)OCc1nnc(-c2ccccc2)o1 14.8%
COc1ccc(S(=O)(=O)Nc2ccc3c(c2)C(=O)N([C@H](C)CO)C[C@H](C)[C@@H](CN(C)C)OCCCC[C@H](C)O3)cc1 -3.5%
Cc1cc(C(=O)N2CCN(c3ccccn3)CC2)c(C)o1 1.13%
COc1ccc(S(=O)(=O)N2CCCCCC2)cc1C(=O)N(C)Cc1cccc(OC)c1OC 3.09%

inhibition, active:
C=CCn1c(SCc2cccc(F)c2)nc2cc(C(=O)N3CCC(C(N)=O)CC3)ccc2c1=O 62.7%
CCOC(=O)C1C(c2ccc(OC)c(OC)c2)c2c([nH][nH]c2=O)CC1(C)O (stereo not drawn) 56.8%
Cc1nc2ccccc2n1CC(=O)N/N=C/c1cccs1 56.9%
CCc1ccccc1OCC(=O)Nc1ccc(C)c(S(=O)(=O)N2CCCCCC2)c1 53.6%
Clc1ccc(Nc2ncnc3c2nnn3Cc2ccccc2)cc1 59.2%
CS(=O)(=O)Nc1cccc(C2=NN(C(=O)c3cccc(F)c3)C(c3cccs3)C2)c1 (stereo not drawn) 62.3%
Oc1ccccc1N1CCN(c2ncnc3sc(-c4ccccc4)cc23)CC1 58.6%
CC(=O)n1cc([C@H]2C=C(C(=O)N3CCOCC3)O[C@@H](OCc3ccc(CO)cc3)C2)c2ccccc21 51.8%
COc1ccc(C(C(=O)NCc2ccccc2)N(Cc2cccs2)C(=O)c2cnccn2)cc1 (stereo not drawn) 53.3%
Cc1cccc(S(=O)(=O)CC(=O)Nc2nc(-c3ccccc3)cs2)c1 53.8%
Fc1ccc(Cn2nnnc2C(c2cccs2)N2CCCCCC2)cc1 (stereo not drawn) 50%
O=C1NC[C@@H](c2ccccc2)OC(=O)[C@H](Cc2ccc(F)cc2)CC/C=C/C[C@H]1CC(=O)N(CCO)Cc1ccccc1 74%
Cc1ccc2c(c1)N(CC(=O)NCCc1ccc(Cl)cc1)C(=O)c1cccnc1O2 64.2%
Fc1ccc(NC(=S)N2CCc3[nH]c4ccccc4c3C2)cc1 60.8%
O=C1c2ccccc2S(=O)(=O)N1CC(O)Cn1c2ccccc2c2ccccc21 (stereo not drawn) 62.3%
CCOc1ccc(NC(=O)N2CC=C(n3c(=O)[nH]c4ccccc43)CC2)cc1 62%
COc1ccc(CCNC(=O)C(=O)NCC2OCCN2S(=O)(=O)c2ccc(OC)c(C)c2)cc1 (stereo not drawn) 53.6%
